According to publication PMC6426238 (Helvetica chimica acta, 2018):

Columns and labels:
[1] = system: Caco2-cells; settings: degraded cyanophycin dipeptides; cited from earlier work
[2] = system: Plasmodium berghei; assay: parasitaemia reduction after intravenous tail-vein injection to infected mice; format: in vivo; settings: P. berghei-infected mice
How it was run: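 Single intravenous injection into the tail vein of mice, either uninfected or infected with Plasmodium berghei. Test compound was given in 0.9% NaCl at 0.01 ml/g body weight, with doses in μmol/kg. Oligo-arginine TFA salts were treated with Amberlyst A-26 (OH form) resin to remove TFA. Doses refer to the free peptide unless a TFA salt is stated. Read-outs were acute signs (death and its timing, heart rate, ataxia) and parasitaemia reduction in infected mice.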

[3] = system: MCF-7 cells; assay: cell penetration by confocal fluorescence microscopy; format: cell-based; settings: FAM-labeled peptides, membrane stain R18
How it was run: (§1)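 FAM-labelled octa-Adp derivatives (side chains as free carboxylic acids, esters or amides) were purified by preparative HPLC. Unless stated otherwise, TFA counter-ions were removed with OH-form anion-exchange resin before use.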

[4] = system: HEK293 cells; assay: as above; format: cell-based; settings: FAM-labeled peptides, membrane stain R18
How it was run: as §1

Compound | absorption by Caco2-cells [1] | cell permeability (CFM) [3] | cell permeability (CFM) [4] | other results
N=C(N)NCCC[C@H](NC(=O)CC(N)C(=O)O)C(=O)O (stereo partly drawn) [H-Adp-OH, H-βAsp-αArg-OH] | absorbed |  |  | 
O=CN(O)CCCP(=O)(O)O [Na-fosmidomycin, fosmidomycin] |  |  |  | Parasitaemia reduction ([2]; i.v. dose 1.5·10^4 μmol/kg): No parasitaemia reduction (Parasitaemia reductions < 20% must be considered non-significant in this investigation: ‘no parasitaemia reduction’); Parasitaemia reduction ([2]; i.v. dose 1.5·10^6 μmol/kg): 95% Parasitaemia reduction; Parasitaemia reduction ([2]; i.v. dose 5·10^3 μmol/kg): No parasitaemia reduction (Parasitaemia reductions < 20% must be considered non-significant in this investigation: ‘no parasitaemia reduction’); Parasitaemia reduction ([2]; i.v. dose 5·10^5 μmol/kg): 72% Parasitaemia reduction
NCCCC[C@H](NC(=O)C[C@H](N)C(=O)O)C(=O)O [β-Asp-Lys] | absorbed |  |  | 
FAM-(Adp(NMe2))8-NH2 [Compound 9] |  | mediocre to high cell permeability | mediocre to high cell permeability | 
FAM-(Adp(OMe))8-NH2 [Compound 8] |  | mediocre to high cell permeability | mediocre to high cell permeability | 
FAM-Adp8-NH2 [Compound 7] |  | does not enter the cells at all | does not enter the cells at all | 
